Measurements taken from ChEMBL document CHEMBL1938352, “Discovery of potent and liver-targeted stearoyl-CoA desaturase (SCD) inhibitors in a bispyrrolidine series” (Bioorg Med Chem Lett, 2012).

Experiments:
Acyl-CoA desaturase 1 [1] = molecular target: T1, Acyl-CoA desaturase 1 (Rattus norvegicus, UniProt P07308); test: Inhibition of SCD-1 activity in rat hepatocytes expressing organic anion transporting polypeptides assessed as reduction in [1-14C] stearoyl CoA desaturation by scintillation counting; type: cell-based, Hepatocyte
T1 sequence (P07308 whole entry): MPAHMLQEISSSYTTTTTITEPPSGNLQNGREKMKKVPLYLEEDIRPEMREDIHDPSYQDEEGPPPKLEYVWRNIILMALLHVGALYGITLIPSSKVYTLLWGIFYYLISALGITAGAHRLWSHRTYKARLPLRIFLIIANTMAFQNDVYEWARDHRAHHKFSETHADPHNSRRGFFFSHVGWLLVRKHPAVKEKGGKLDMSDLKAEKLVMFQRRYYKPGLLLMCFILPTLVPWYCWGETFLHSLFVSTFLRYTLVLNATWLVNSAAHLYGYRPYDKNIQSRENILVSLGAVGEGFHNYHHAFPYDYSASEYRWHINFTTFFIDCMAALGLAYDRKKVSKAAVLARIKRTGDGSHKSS
Summary of the method: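 The cellular assay used rat hepatocytes with functional OATPs to assess active transport. IC50 values are the average of at least two independent titrations.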

Acyl-CoA desaturase 1 [2] = molecular target: T1, Acyl-CoA desaturase 1; test: Inhibition of SCD-1 activity in rat liver microsomes assessed as reduction in [1-14C] stearoyl CoA desaturation by scintillation counting; design: species or system Microsome
Summary of the method: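 The enzymatic assay used SCD-induced rat liver microsomes. IC50 values are the average of at least two independent titrations.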

Stearoyl-CoA desaturase = molecular target: T2, Stearoyl-CoA desaturase (Homo sapiens, UniProt O00767); test: Inhibition of SCD-1 activity in organic anion transporting polypeptides-deficient human HepG2 cells assessed as reduction in [1-14C] stearoyl CoA desaturation by scintillation counting; type: cell-based
T2 sequence (O00767 whole entry): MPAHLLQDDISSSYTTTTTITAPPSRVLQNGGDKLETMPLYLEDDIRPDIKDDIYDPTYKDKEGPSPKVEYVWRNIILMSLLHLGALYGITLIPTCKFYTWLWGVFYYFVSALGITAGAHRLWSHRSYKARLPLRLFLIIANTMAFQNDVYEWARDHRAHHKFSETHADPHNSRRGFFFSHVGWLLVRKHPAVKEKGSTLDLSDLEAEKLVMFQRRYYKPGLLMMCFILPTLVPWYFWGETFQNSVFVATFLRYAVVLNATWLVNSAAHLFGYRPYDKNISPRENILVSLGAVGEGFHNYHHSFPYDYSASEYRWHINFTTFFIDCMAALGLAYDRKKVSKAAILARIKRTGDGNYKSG
Summary of the method: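 The whole-cell assay used human hepatocellular carcinoma HepG2 cells, which lack active OATPs. IC50 values are the average of at least two independent titrations.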

[3] = molecular target: T3, Acyl-CoA desaturase 1 (Rattus norvegicus) (UniProt P07308); test: Ratio of IC50 for SCD-1 activity in rat hepatocytes expressing organic anion transporting polypeptides to IC50 for SCD-1 activity in rat liver microsomes; conditions: Hepatocyte, Microsome
T3 sequence (whole entry): T1 sequence (P07308 whole entry)
Summary of the method: (§1)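 The fold shift is the ratio of IC50 values between two assays: rat liver microsomal enzyme, HepG2 whole cell, and OATP-containing rat hepatocytes. Each IC50 is the average of at least two independent titrations.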

[4] = molecular target: T4, Stearoyl-CoA desaturase 5 (Homo sapiens, UniProt Q86SK9); test: Inhibition of human SCD-5
T4 sequence (Q86SK9 whole entry): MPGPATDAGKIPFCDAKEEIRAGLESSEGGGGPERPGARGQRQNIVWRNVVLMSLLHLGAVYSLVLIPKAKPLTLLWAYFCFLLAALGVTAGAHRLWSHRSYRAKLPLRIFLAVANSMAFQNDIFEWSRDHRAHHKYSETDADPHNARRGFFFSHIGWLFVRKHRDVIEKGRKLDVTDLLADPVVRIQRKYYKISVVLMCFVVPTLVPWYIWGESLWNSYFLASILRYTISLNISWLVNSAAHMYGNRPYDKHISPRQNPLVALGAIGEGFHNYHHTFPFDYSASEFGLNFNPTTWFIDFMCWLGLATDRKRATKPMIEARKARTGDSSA

Mus musculus [5] = test: Antidiabetic activity in C57BL/6 mouse LPD model assessed as reduction in liver SCD activity at 14.8 uM liver concentration dosed at 10 mg/kg, po measured 3 hrs post dosing; type: functional; conditions: C57BL6, 3 h
Acyl-CoA desaturase 1 [6] = molecular target: T5, Acyl-CoA desaturase 1 (Mus musculus, UniProt P13516); test: Inhibition of mouse SCD-1
T5 sequence (P13516 whole entry): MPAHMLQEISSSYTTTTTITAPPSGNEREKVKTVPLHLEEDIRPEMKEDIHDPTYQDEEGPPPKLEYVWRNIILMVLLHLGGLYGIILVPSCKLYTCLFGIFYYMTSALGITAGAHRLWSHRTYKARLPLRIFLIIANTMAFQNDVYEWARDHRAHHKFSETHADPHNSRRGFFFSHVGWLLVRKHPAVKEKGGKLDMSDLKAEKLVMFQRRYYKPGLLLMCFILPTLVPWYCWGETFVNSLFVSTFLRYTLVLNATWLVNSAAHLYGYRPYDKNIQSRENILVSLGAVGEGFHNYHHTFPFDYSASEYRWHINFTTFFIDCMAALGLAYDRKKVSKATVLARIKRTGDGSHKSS

[7] = AUC (0 to 6 hrs) in C57BL/6 mouse at 10 mg/kg, po; type: ADME, organism-based, C57BL6; design: time < 6 hr, dose 10 mg/kg, route oral; conditions: plasma
Summary of the method: (§2)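 C57BL6 mice were dosed orally at 10 mg/kg. Drug exposure was measured over 0–6 h to give AUC_0–6h, and oral bioavailability (F) was also determined.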

[8] = Oral bioavailability in C57BL/6 mouse at 10 mg/kg; type: ADME, organism-based, C57BL6; conditions: in vivo; summary of the method: as §2
HepG2 = test: Ratio of IC50 for SCD-1 activity in organic anion transporting polypeptides-deficient human HepG2 cells to IC50 for SCD-1 activity in rat hepatocytes expressing organic anion transporting polypeptides; type: cell-based; summary of the method: as §1
[9] = Drug level in liver of C57BL/6 mouse at 10 mg/kg, po measured 6 hrs post dosing; type: ADME, organism-based, C57BL6; design: dose 10 mg/kg, route oral; conditions: read-out: Drug uptake
Summary of the method: (§3)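 Tissue distribution was measured in mice given 10 mg/kg PO, n = 2. Liver, plasma and Harderian gland drug concentrations were measured 6 h post dose. Liver/plasma and liver/Harderian ratios were taken from these concentrations.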

[10] = molecular target: Acyl-CoA (8-3)-desaturase (Homo sapiens, UniProt O60427); test: Inhibition of human delta-5 desaturase activity in human HepG2 cells using [1-14C]-stearic acid tracer; type: cell-based
Acyl-CoA (8-3)-desaturase, sequence (O60427 whole entry): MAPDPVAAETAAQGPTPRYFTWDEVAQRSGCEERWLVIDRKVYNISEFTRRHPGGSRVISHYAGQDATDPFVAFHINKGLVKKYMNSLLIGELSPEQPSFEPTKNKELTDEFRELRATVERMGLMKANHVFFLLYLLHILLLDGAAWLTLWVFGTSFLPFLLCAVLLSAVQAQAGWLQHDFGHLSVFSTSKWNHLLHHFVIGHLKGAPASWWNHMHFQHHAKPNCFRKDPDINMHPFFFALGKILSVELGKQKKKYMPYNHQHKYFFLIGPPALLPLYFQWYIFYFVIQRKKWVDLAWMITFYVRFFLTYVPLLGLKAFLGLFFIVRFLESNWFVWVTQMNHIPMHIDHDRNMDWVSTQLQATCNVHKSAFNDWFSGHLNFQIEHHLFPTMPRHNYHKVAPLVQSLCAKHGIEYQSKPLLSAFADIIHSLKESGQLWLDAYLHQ

Acyl-CoA 6-desaturase = molecular target: T6, Acyl-CoA 6-desaturase (Homo sapiens, UniProt O95864); test: Inhibition of human delta-6 desaturase activity in human HepG2 cells using [1-14C]-stearic acid tracer; type: cell-based
T6 sequence (O95864 whole entry): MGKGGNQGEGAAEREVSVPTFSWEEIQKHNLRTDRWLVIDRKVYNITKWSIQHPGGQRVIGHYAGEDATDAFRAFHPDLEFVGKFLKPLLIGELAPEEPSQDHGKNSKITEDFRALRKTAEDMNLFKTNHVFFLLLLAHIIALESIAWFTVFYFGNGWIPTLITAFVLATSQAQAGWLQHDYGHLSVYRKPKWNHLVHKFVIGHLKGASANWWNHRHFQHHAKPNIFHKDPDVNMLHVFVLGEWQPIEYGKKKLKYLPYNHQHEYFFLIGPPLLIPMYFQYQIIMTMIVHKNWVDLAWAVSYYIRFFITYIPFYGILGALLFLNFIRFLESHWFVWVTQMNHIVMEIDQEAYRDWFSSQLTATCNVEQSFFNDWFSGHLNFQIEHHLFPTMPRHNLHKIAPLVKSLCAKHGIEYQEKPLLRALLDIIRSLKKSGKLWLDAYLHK

Mus musculus [11] = test: Antidiabetic activity in C57BL/6 mouse LPD model assessed as reduction in liver SCD activity at 1.6 uM liver concentration dosed at 0.4 mg/kg, po measured 3 hrs post dosing; type: functional; conditions: C57BL6, 3 h
Mus musculus [12] = test: Antidiabetic activity in po dosed C57BL/6 mouse LPD model assessed as reduction in liver SCD activity measured 3 hrs post dosing; conditions: C57BL6, Liver
[13] = Drug level in plasma of C57BL/6 mouse at 10 mg/kg, po measured 6 hrs post dosing; type: ADME, organism-based, C57BL6; design: dose 10 mg/kg, route oral; conditions: read-out: Drug uptake; summary of the method: as §3
[14] = Ratio of drug uptake in liver to plasma of C57BL/6 mouse at 10 mg/kg, po measured 6 hrs post dosing; type: ADME, organism-based, C57BL6; design: dose 10 mg/kg, route oral; summary of the method: as §3
Mus musculus [15] = test: Antidiabetic activity in C57BL/6 mouse LPD model assessed as reduction in liver SCD activity at 4.9 uM liver concentration dosed at 2 mg/kg, po measured 3 hrs post dosing; type: functional; conditions: C57BL6, 3 h
Mus musculus [16] = test: Antidiabetic activity in C57BL/6 mouse LPD model assessed as reduction in liver SCD activity at 7.7 uM liver concentration dosed at 2 mg/kg, po measured 3 hrs post dosing; type: functional; conditions: C57BL6, 3 h
Mus musculus [17] = test: Ratio of drug uptake in liver to harderian gland of C57BL/6 mouse at 10 mg/kg, po measured 6 hrs post dosing; conditions: in vivo
[18] = Drug level in harderian gland of C57BL/6 mouse at 10 mg/kg, po measured 6 hrs post dosing; type: ADME, organism-based, C57BL6; design: dose 10 mg/kg, route oral; conditions: read-out: Drug uptake; summary of the method: as §3

## O=C(O)Cn1nnc(-c2nnc(N3CC4CN(c5cc(F)ccc5Cl)CC4C3)s2)n1 (stereo not drawn)
Acyl-CoA desaturase 1 [1]
  IC50: 300 nM
Acyl-CoA desaturase 1 [2]
  IC50: 59 nM
Stearoyl-CoA desaturase
  IC50: > 10000 nM

## O=C(O)Cn1nnc(-c2cnc(N3CC4(CCN(c5cc(F)ccc5Cl)CC4)C3)s2)n1
Acyl-CoA desaturase 1 [1]
  IC50: 506 nM
Acyl-CoA desaturase 1 [2]
  IC50: 128 nM
Stearoyl-CoA desaturase
  IC50: > 100000 nM

## O=C(O)Cn1nnc(-c2cnc(N3CC4CN(c5cc(F)ccc5Cl)CC4C3)s2)n1 (stereo not drawn)
Acyl-CoA desaturase 1 [1]
  IC50: 233 nM
Acyl-CoA desaturase 1 [2]
  IC50: 34 nM
Stearoyl-CoA desaturase
  IC50: 15400 nM

## O=C(O)Cn1nnc(-c2cc(N3CC4CN(c5cc(F)ccc5Cl)CC4C3)no2)n1 (stereo not drawn)
[3]
  Ratio IC50: 8
Acyl-CoA desaturase 1 [1]
  IC50: 198 nM
[4]
  IC50: 242 nM
Mus musculus [5]
  inhibition in vivo at 10 mg/kg: 72%
Acyl-CoA desaturase 1 [6]
  IC50: 18 nM
[7]
  AUC(0-t) at 6 h: 2.1 µM·h
Acyl-CoA desaturase 1 [2]
  IC50: 24 nM
[8]
  bioavailability: 24%
HepG2
  Ratio IC50: 50
Stearoyl-CoA desaturase
  IC50: 9900 nM
[9]
  concentration at 6 h: 2700 nM
[10]
  IC50: > 80000 nM
Acyl-CoA 6-desaturase
  IC50: > 80000 nM

## O=C(O)Cn1nnc(-c2cnc(N3CCC4(CC3)CN(c3cc(F)ccc3Cl)C4)s2)n1
Acyl-CoA desaturase 1 [1]
  IC50: 438 nM
Acyl-CoA desaturase 1 [2]
  IC50: 36 nM
Stearoyl-CoA desaturase
  IC50: > 100000 nM

## O=C(O)Cn1nnc(-c2cnc(N3CC4(C3)CN(c3cc(F)ccc3Cl)C4)s2)n1
Acyl-CoA desaturase 1 [1]
  IC50: 103 nM
Acyl-CoA desaturase 1 [2]
  IC50: 43 nM
Stearoyl-CoA desaturase
  IC50: 50900 nM

## O=C(O)Cn1nnc(-c2cnc(N3C[C@@H]4C[C@H]3CN4c3cc(F)ccc3Cl)s2)n1
Acyl-CoA desaturase 1 [1]
  IC50: 176 nM
Acyl-CoA desaturase 1 [2]
  IC50: 29 nM
Stearoyl-CoA desaturase
  IC50: 9140 nM

## O=C(O)Cn1nnc(-c2cc(N3CCC(Oc4cc(F)ccc4Br)CC3)no2)n1 [MK-8245]
Mus musculus [11]
  inhibition in vivo at 0.4 mg/kg: 49%
Mus musculus [12]
  ED50: 1 mg/kg
[13]
  concentration at 6 h: 30 nM
[14]
  Kp at 6 h: 90
Mus musculus [15]
  inhibition in vivo at 2 mg/kg: 89%

## O=C(O)Cn1nnc(-c2cnc(N3CCN(c4cc(F)ccc4Cl)CC3)s2)n1
Mus musculus [16]
  inhibition in vivo at 2 mg/kg: 61%
Acyl-CoA desaturase 1 [1]
  IC50: 134 nM
Acyl-CoA desaturase 1 [6]
  IC50: 21 nM
[7]
  AUC(0-t) at 6 h: 0.7 µM·h
[13]
  concentration at 6 h: 220 nM
Acyl-CoA desaturase 1 [2]
  IC50: 28 nM
Mus musculus [17]
  Ratio: 180
[14]
  Kp at 6 h: 40
[8]
  bioavailability: 15%
Stearoyl-CoA desaturase
  IC50: 4200 nM
[9]
  concentration at 6 h: 9300 nM
[18]
  concentration at 6 h: 50 nM
